Activity calls are given as the source filed them. No cut-off for these calls is given here.
Legend:
PC-3 = test: Cytotoxicity against human PC-3 cells assessed as reduction in cell viability preincubated for 48 hrs and measured after 4 hrs by MTT assay; assay type: functional, cell-based
MGC-803 [1] = test: Antitumor activity against human MGC-803 cells xenografted in BALB/C nude mouse assessed as tumor growth inhibition at 10 mg/kg, ip administered every 2 days and measured 3 times per week; assay type: functional, organism-based; conditions: time 2.0 day
Outline: (§1)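 Male BALB/c nude mice, 6 weeks old, given 5×10^6 MGC-803 cells s.c. in the flank. When tumors reached about 80 mm3, mice were randomized (n = 6/group) and dosed i.p. every 2 days. Vehicle was 5% DMSO in saline. Drug solutions were 1.0 or 2.0 mg/mL (DMSO/saline). Tumor length and width plus body weight were measured three times weekly; volume = lw²/2. Mean ± SD.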

MGC-803 [2] = test: Cytotoxicity against human MGC-803 cells expressing mutant type p53 assessed as reduction in cell viability preincubated for 48 hrs and measured after 4 hrs by MTT assay; assay type: functional, cell-based
DU-145 = test: Cytotoxicity against human DU145 cells expressing mutant type p53 assessed as reduction in cell viability preincubated for 48 hrs and measured after 4 hrs by MTT assay; assay type: functional, cell-based
Outline: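 MTT assay. Cells grown in DMEM (T24, MGC-803, A549, HL-7702), RPMI-1640 (DU145) or DMEM-F12 (PC-3), each with 10% FBS. Exposed to 1.25–20 µM in medium with 1% DMSO for 48 h, then MTT for 4 h. Formazan dissolved in DMSO and read at 570 nm. Five wells per concentration; means ± SD of independent repeats.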

Mus musculus = test: Toxicity against BALB/c nude mouse xenografted with human MGC-803 cells assessed as body weight at 10 mg/kg, ip administered every 2 days and measured 3 times per week for 16 days; assay type: organism-based; conditions: in vivo, 384 h, time 16 day
Outline: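 Male BALB/c nude mice, 6 weeks old, received 5×10^6 MGC-803 cells subcutaneously in the flank. At about 80 mm3, mice were randomized (n = 6/group). They were dosed i.p. every 2 days with vehicle (5% DMSO in saline, v/v) or drug in DMSO/saline at 1.0 or 2.0 mg/mL. Body weight was recorded three times weekly; mean ± SD.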

L02 = test: Cytotoxicity against human HL-7702 cells expressing wild type p53 assessed as reduction in cell viability preincubated for 48 hrs and measured after 4 hrs by MTT assay; assay type: functional, cell-based
T-24 = test: Cytotoxicity against human T-24 cells […] assessed as reduction in cell viability preincubated for 48 hrs and measured after 4 hrs by MTT assay; assay type: functional, cell-based
A549 = test: Cytotoxicity against human A549 cells expressing wild type p53 assessed as reduction in cell viability preincubated for 48 hrs and measured after 4 hrs by MTT assay; assay type: functional, cell-based
MGC-803 [3] = test: Antitumor activity against human MGC-803 cells xenografted in BALB/C nude mouse assessed as tumor growth inhibition at 10 mg/kg, ip administered every 2 days and measured 3 times per week for 16 days; assay type: functional; parameters: scale not given: the % may be the effect or the level left; conditions: time 16 day; outline: as §1
MGC-803 [4] = test: Induction of apoptosis in human MGC-803 cells assessed as increase in Bim expression at 5 uM measured after 24 hrs by Western blot analysis; assay type: functional, cell-based
Outline: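 MGC-803 cells (2×10^6) cultured overnight, then exposed 24 h to 0.5, 1.0 or 2.5 μM, or 5.0 μM for the reference agent. Lysates were resolved by SDS-PAGE, transferred to PVDF and probed with primary antibodies. Detection used AP-linked anti-rabbit IgG and ECL. β-actin served as loading control.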

MGC-803 [5] = test: Induction of apoptosis in human MGC-803 cells assessed as increase in Bax expression at 5 uM measured after 24 hrs by Western blot analysis; assay type: functional, cell-based
Outline: (§2)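 MGC-803 cells (2×10^6) plated overnight, then treated for 24 h at 0.5, 1.0 or 2.5 µM (test agent) or 5.0 µM (comparator). Whole-cell lysates separated by SDS-PAGE, transferred to PVDF and probed with primary antibodies. AP-linked anti-rabbit IgG, ECL detection, β-actin loading control. Representative of three experiments.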

MGC-803 [6] = test: Induction of apoptosis in human MGC-803 cells assessed as decrease in Bcl-xL expression at 5 uM measured after 24 hrs by Western blot analysis; assay type: functional, cell-based; outline: as §2
MGC-803 [7] = test: Induction of apoptosis in human MGC-803 cells assessed as decrease in Bcl-2 expression at 5 uM measured after 24 hrs by Western blot analysis; assay type: functional, cell-based; outline: as §2
MGC-803 [8] = test: Induction of apoptosis in human MGC-803 cells assessed as decrease in Bak expression at 5 uM measured after 24 hrs by Western blot analysis; assay type: functional, cell-based; outline: as §2
PLC-PRF-5 = test: Antitumor activity against human PLC/PRF/5 cells xenografted in mouse assessed as tumor growth inhibition at 30 mg/kg; assay type: functional; conditions: read-out: TGI

Row | SMILES | IC50 (PC-3) | Activity (MGC-803 [1]) | IC50 (MGC-803 [2]) | IC50 (DU-145) | Activity (Mus musculus) | IC50 (L02) | IC50 (T-24) | IC50 (A549) | Activity (MGC-803 [3]) | Activity (MGC-803 [4]) | Activity (MGC-803 [5]) | Activity (MGC-803 [6]) | Activity (MGC-803 [7]) | Activity (MGC-803 [8]) | inhibition in vivo at 30 mg/kg (PLC-PRF-5)
1 | COc1cccc2c1C(=O)c1c(O)c3c(c(O)c1C2=O)C[C@@](O)(C(=O)CO)C[C@@H]3O[C@H]1C[C@H](N)[C@@H](O)[C@H](C)O1 [EPIRUBICIN] | 2.31 µM | Active | 1.2 µM | 2.01 µM | Non-Toxic | 2.1 µM | 1.12 µM | 0.82 µM | 67.2% |  |  |  |  |  | 
2 | CCN(CC)CCCNc1nc(/C=C/c2ccc(OC)c(OC)c2)nc2ccccc12 | > 100 µM |  | > 100 µM | > 100 µM |  | > 100 µM | > 100 µM | > 100 µM |  |  |  |  |  |  | 
3 | O=[N+]([O-])c1ccc(/C=C/c2nc(NCCN3CCOCC3)c3cc(Cl)ccc3n2)cc1 | > 100 µM |  | > 100 µM | > 100 µM |  | > 100 µM | > 100 µM | > 100 µM |  |  |  |  |  |  | 
4 | CCN(CC)CCCNc1nc(/C=C/c2ccc3c(c2)OCO3)nc2ccc(Cl)cc12 | > 100 µM |  | 12.9 µM | > 100 µM |  | > 100 µM | 9.74 µM | > 100 µM |  |  |  |  |  |  | 
5 | CN(C)CCCNc1nc(/C=C/c2ccc([N+](=O)[O-])cc2)nc2ccc(Cl)cc12 | 5.32 µM |  | 6.67 µM | 8.49 µM |  | > 100 µM | 7.42 µM | 15.8 µM |  |  |  |  |  |  | 
6 | COc1ccc(/C=C/c2nc(NCCN(C)C)c3cc(Cl)ccc3n2)cc1OC | 23.6 µM |  | 11.8 µM | 17.9 µM |  | 80.5 µM | 12.1 µM | 21.3 µM |  |  |  |  |  |  | 
7 | COc1ccc(/C=C/c2nc(NCCCN(C)C)c3ccccc3n2)cc1 | 16.3 µM |  | 18.3 µM | 15.3 µM |  | 25.3 µM | 20.3 µM | 24.8 µM |  | inactive | inactive | inactive | inactive | inactive | 60%
